Calls of active or inactive are those of the source.
How the values were obtained:
[1] = target: T1, Toll-like receptor 7 (Homo sapiens) (UniProt Q9NYK1); assay: Agonist activity at TLR7 in human whole blood assessed as induction of IFN-alpha/beta by measuring increase in secreted alkaline phosphatase level pretreated for 24 hrs followed by HEK-IFN-alpha/beta reporter cell addition after 24 hrs by spectrophotometric method
T1 sequence (whole entry): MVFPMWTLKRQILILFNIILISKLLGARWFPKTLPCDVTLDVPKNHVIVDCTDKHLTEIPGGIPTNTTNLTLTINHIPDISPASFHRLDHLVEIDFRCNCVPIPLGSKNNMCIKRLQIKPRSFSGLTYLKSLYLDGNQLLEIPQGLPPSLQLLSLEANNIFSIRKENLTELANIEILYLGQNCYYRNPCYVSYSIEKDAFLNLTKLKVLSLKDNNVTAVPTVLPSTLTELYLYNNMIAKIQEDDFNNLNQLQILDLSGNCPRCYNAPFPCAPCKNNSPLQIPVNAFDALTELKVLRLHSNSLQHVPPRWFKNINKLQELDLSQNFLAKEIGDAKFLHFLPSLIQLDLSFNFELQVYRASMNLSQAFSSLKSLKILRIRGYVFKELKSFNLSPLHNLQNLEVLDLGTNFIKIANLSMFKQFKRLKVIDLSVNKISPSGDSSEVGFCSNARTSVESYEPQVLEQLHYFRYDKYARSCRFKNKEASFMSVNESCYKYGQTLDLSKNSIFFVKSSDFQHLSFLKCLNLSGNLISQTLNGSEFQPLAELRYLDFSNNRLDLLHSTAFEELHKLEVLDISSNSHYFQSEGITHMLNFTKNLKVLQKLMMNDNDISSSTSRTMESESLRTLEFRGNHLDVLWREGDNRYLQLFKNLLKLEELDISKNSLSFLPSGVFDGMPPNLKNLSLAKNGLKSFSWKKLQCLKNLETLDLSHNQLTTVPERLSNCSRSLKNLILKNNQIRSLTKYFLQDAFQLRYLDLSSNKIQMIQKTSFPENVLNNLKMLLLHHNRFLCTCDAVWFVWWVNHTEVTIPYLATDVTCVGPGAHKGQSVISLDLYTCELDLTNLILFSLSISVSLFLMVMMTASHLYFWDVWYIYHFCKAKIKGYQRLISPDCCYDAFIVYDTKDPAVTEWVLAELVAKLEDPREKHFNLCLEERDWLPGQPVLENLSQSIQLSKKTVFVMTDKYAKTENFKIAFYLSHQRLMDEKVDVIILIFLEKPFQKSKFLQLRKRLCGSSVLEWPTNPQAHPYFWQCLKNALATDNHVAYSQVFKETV
In short: (§1)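 Heparinized human whole blood, diluted 1:2 in RPMI with 10% FBS, was incubated with serial compound dilutions at 37°C for 24 h. Supernatant was moved by liquid handler onto HEK-IFNα/β, HEK-IFNγ or HEK-TNFα/IL-1β reporter cells (1x10⁶ cells/mL, DMEM with 10% FBS) for 24 h at 37°C. Plates were washed and given detection medium for 16 h, then sAP read at 620 nm. Calibration used serum spiked with IFN-α, IFN-γ or TNF-α.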

[2] = target: T2, Toll-like receptor 8 (Homo sapiens) (UniProt Q9NR97); assay: Agonist activity at TLR8 in human whole blood assessed as induction of IFN-gamma by measuring increase in secreted alkaline phosphatase level pretreated for 24 hrs followed by HEK-IFN-gamma reporter cell addition after 24 hrs by spectrophotometric method; in short: as §1
T2 sequence (whole entry): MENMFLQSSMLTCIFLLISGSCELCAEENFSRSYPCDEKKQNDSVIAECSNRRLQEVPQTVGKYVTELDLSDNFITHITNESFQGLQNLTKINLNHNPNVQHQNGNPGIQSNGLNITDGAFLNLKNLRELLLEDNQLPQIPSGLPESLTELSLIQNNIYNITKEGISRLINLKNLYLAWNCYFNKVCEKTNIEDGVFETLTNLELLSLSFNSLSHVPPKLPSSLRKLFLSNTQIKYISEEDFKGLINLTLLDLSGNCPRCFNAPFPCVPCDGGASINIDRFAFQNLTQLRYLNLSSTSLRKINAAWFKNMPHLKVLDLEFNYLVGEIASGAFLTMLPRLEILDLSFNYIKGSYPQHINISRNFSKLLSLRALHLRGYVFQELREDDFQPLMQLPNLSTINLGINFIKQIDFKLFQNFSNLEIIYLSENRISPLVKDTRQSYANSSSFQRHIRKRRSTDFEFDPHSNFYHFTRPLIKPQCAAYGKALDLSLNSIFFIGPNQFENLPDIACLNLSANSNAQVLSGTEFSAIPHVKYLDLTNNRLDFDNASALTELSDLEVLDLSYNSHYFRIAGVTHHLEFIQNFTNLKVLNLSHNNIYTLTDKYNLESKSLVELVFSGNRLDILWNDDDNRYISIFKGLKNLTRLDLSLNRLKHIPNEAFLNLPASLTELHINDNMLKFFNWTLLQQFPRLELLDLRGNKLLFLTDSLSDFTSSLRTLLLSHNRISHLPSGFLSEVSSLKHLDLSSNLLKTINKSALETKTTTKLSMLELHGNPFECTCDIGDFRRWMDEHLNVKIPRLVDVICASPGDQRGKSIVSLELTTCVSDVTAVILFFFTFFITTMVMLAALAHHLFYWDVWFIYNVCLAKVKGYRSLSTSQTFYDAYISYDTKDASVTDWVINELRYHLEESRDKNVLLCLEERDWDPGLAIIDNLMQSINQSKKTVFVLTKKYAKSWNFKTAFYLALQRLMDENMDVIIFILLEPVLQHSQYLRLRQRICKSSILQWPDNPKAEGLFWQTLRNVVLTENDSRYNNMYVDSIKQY

[3] = target: T2, Toll-like receptor 8 (Homo sapiens); assay: Agonist activity at TLR8 in human whole blood assessed as induction of TNF-alpha/IL-1beta by measuring increase in secreted alkaline phosphatase level pretreated for 24 hrs followed by HEK-TNF-alpha/IL-1beta reporter cell addition after 24 hrs by spectrophotometric method; in short: as §1

Measured: Activity

CCCCNc1nc(N)nc(C)c1CCCN1CCOCC1
active: all assays above
